Assay results from ChEMBL document CHEMBL4014350, “Alkoxyurea-Based Histone Deacetylase Inhibitors Increase Cisplatin Potency in Chemoresistant Cancer Cell Lines” (J Med Chem, 2017).
The source made the active and inactive calls. No cut-off for these calls is given here.

Tests used:
CAL-27 [1] = experiment: Potentiation of 1 uM cisplatin-induced cytotoxicity against human CAL27 cells assessed as decrease in cell viability by measuring combination index at 1500 uM preincubated for 48 hrs followed by cisplatin treatment measured after 72 hrs by MTT assay; format: functional; conditions: in the assay text read “at 1500 nM” for “at 1500 uM”
Outline: (§1)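 Cal27 and cisplatin-resistant Cal27CisR cells were preincubated with the HDAC inhibitor for 48 h, then given cisplatin in combination. Viability was read by MTT after 72 h. The combination index was computed by the Chou–Talalay method: CI > 1 is antagonism, CI = 1 is additive, and CI < 0.9 is synergism. Points with fraction affected below 0.20 were flagged.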

CAL-27 [2] = experiment: Potentiation of 1 uM cisplatin-induced cytotoxicity against human CAL27 cells assessed as decrease in cell viability by measuring combination index at 2000 uM preincubated for 48 hrs followed by cisplatin treatment measured after 72 hrs by MTT assay; format: functional; conditions: in the assay text read “at 2000 nM” for “at 2000 uM”; outline: as §1
CAL-27 [3] = experiment: Potentiation of 2 uM cisplatin-induced cytotoxicity against human CAL27 cells assessed as decrease in cell viability by measuring combination index at 1500 uM preincubated for 48 hrs followed by cisplatin treatment measured after 72 hrs by MTT assay; format: functional; conditions: in the assay text read “at 1500 nM” for “at 1500 uM”
Outline: (§2)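 HDAC inhibitor was added 48 h before cisplatin, then cells were exposed to cisplatin for 72 h and viability was read by MTT assay. Combination index was computed by the Chou–Talalay method: CI > 1 is antagonism, CI = 1 additive, CI < 0.9 synergism. Points with fraction affected below 0.20 were flagged.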

CAL-27 [4] = experiment: Potentiation of 5 uM cisplatin-induced cytotoxicity against human CAL27 cells assessed as decrease in cell viability by measuring combination index at 900 uM preincubated for 48 hrs followed by cisplatin treatment measured after 72 hrs by MTT assay; format: functional; conditions: in the assay text read “at 900 nM” for “at 900 uM”; outline: as §2
CAL-27 [5] = experiment: Potentiation of 5 uM cisplatin-induced cytotoxicity against human CAL27 cells assessed as decrease in cell viability by measuring combination index at 1000 uM preincubated for 48 hrs followed by cisplatin treatment measured after 72 hrs by MTT assay; format: functional; conditions: in the assay text read “at 1000 nM” for “at 1000 uM”; outline: as §2
CAL-27 [6] = experiment: Potentiation of 5 uM cisplatin-induced cytotoxicity against human CAL27 cells assessed as decrease in cell viability by measuring combination index at 2000 uM preincubated for 48 hrs followed by cisplatin treatment measured after 72 hrs by MTT assay; format: functional; conditions: in the assay text read “at 2000 nM” for “at 2000 uM”; outline: as §2
[7] = target: T1, Histone deacetylase 1/6 (Homo sapiens) (UniProt Q13547+Q9UBN7); experiment: Inhibition of HDAC1/HDAC6 in human Cal27CisR cells assessed as potentiation of 5 uM cisplatin-induced cytotoxicity by measuring combination index at 2000 uM preincubated for 48 hrs followed by cisplatin treatment measured after 72 hrs by MTT assay; format: cell-based; outline: as §1
T1 sequence (Q13547 whole entry, looked up): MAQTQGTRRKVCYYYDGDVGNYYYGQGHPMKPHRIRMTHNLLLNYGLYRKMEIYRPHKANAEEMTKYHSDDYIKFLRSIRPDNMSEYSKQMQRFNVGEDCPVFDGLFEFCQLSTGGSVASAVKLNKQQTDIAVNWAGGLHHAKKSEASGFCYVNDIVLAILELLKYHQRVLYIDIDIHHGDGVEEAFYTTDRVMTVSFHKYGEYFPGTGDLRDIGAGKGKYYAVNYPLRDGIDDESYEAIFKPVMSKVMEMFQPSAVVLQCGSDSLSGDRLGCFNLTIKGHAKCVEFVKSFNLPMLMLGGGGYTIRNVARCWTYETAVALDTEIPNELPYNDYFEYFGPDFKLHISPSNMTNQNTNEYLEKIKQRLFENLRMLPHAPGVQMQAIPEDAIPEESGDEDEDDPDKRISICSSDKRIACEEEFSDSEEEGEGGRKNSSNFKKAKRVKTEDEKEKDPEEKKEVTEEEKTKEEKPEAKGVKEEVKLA
T1 sequence (Q9UBN7 whole entry, looked up): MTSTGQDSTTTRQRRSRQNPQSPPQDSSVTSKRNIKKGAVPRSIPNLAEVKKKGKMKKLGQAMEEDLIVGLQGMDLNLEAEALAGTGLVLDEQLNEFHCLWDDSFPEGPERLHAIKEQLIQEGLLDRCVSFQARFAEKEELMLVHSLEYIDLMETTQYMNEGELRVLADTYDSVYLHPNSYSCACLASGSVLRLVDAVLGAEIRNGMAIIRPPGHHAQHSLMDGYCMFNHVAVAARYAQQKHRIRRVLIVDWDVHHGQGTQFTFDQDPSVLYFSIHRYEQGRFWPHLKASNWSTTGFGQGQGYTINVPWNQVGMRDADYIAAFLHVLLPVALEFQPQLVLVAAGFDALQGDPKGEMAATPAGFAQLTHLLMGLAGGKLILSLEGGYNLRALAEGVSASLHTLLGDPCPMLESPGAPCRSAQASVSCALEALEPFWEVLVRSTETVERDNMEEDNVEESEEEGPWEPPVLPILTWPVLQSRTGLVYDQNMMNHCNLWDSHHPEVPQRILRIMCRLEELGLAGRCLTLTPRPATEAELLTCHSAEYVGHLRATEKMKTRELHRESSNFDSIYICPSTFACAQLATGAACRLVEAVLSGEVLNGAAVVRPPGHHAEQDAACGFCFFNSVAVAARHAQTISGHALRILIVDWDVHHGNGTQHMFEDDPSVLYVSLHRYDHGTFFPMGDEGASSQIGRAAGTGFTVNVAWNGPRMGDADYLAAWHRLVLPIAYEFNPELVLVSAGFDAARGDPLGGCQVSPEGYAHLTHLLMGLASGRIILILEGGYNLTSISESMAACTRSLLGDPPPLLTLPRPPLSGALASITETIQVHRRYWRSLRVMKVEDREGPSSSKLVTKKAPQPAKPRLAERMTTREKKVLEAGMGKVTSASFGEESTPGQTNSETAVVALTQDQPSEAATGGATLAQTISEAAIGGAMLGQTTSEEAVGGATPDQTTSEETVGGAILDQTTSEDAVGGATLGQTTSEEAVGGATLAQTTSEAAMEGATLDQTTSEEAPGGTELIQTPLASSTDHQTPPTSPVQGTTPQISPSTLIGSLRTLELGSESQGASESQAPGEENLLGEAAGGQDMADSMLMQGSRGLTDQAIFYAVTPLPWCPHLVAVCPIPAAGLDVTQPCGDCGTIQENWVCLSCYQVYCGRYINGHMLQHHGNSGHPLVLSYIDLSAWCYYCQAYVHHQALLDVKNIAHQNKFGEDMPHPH

Cal27CisR = experiment: Induction of apoptosis in human Cal27CisR cells at 0.5 uM for 48 hrs by propidium iodide dye-based flow cytometry; format: functional, cell-based
[8] = target: T1, Histone deacetylase 1/6 (Homo sapiens); experiment: Inhibition of HDAC1/HDAC6 in human Cal27CisR cells assessed as potentiation of 10 uM cisplatin-induced cytotoxicity by measuring combination index at 900 nM preincubated for 48 hrs followed by cisplatin treatment measured after 72 hrs by MTT assay
CAL-27 [9] = experiment: Potentiation of 0.316 uM cisplatin-induced cytotoxicity against human CAL27 cells assessed as decrease in cell viability by measuring combination index at 400 uM preincubated for 48 hrs followed by cisplatin treatment measured after 72 hrs by MTT assay; format: functional; conditions: in the assay text read “at 400 nM” for “at 400 uM”; outline: as §1
CAL-27 [10] = experiment: Potentiation of 0.5 uM cisplatin-induced cytotoxicity against human CAL27 cells assessed as decrease in cell viability by measuring combination index at 400 uM preincubated for 48 hrs followed by cisplatin treatment measured after 72 hrs by MTT assay; format: functional; conditions: in the assay text read “at 400 nM” for “at 400 uM”; outline: as §1
CAL-27 [11] = experiment: Potentiation of 1 uM cisplatin-induced cytotoxicity against human CAL27 cells assessed as decrease in cell viability by measuring combination index at 300 uM preincubated for 48 hrs followed by cisplatin treatment measured after 72 hrs by MTT assay; format: functional; outline: as §2
CAL-27 [12] = experiment: Potentiation of 1 uM cisplatin-induced cytotoxicity against human CAL27 cells assessed as decrease in cell viability by measuring combination index at 400 uM preincubated for 48 hrs followed by cisplatin treatment measured after 72 hrs by MTT assay; format: functional; outline: as §2
CAL-27 [13] = experiment: Potentiation of 1 uM cisplatin-induced cytotoxicity against human CAL27 cells assessed as decrease in cell viability by measuring combination index at 100 uM preincubated for 48 hrs followed by cisplatin treatment measured after 72 hrs by MTT assay; format: functional; conditions: in the assay text read “at 100 nM” for “at 100 uM”; outline: as §1
CAL-27 [14] = experiment: Potentiation of 0.316 uM cisplatin-induced cytotoxicity against human CAL27 cells assessed as decrease in cell viability by measuring combination index at 100 uM preincubated for 48 hrs followed by cisplatin treatment measured after 72 hrs by MTT assay; format: functional; conditions: in the assay text read “at 100 nM” for “at 100 uM”; outline: as §1
CAL-27 [15] = experiment: Potentiation of 5 uM cisplatin-induced cytotoxicity against human CAL27 cells assessed as decrease in cell viability by measuring combination index at 300 uM preincubated for 48 hrs followed by cisplatin treatment measured after 72 hrs by MTT assay; format: functional; conditions: in the assay text read “at 300 nM” for “at 300 uM”; outline: as §2
[16] = target: T1, Histone deacetylase 1/6 (Homo sapiens); experiment: Inhibition of HDAC1/HDAC6 in human Cal27CisR cells assessed as potentiation of 3.16 uM cisplatin-induced cytotoxicity by measuring combination index at 300 uM preincubated for 48 hrs followed by cisplatin treatment measured after 72 hrs by MTT assay; format: cell-based
Outline: (§3)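 Cal27CisR cells preincubated 48 h with the HDAC inhibitor, then exposed to cisplatin for 72 h. Viability read by MTT. Combination index calculated by the Chou–Talalay method: CI > 1 antagonism, CI = 1 additive, CI < 0.9 synergism. Points with fraction affected below 0.20 are flagged. Values are the mean of three experiments.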

[17] = target: T1, Histone deacetylase 1/6 (Homo sapiens); experiment: Inhibition of HDAC1/HDAC6 in human Cal27CisR cells assessed as potentiation of 3.16 uM cisplatin-induced cytotoxicity by measuring combination index at 400 uM preincubated for 48 hrs followed by cisplatin treatment measured after 72 hrs by MTT assay; format: cell-based; outline: as §1
[18] = target: T1, Histone deacetylase 1/6 (Homo sapiens); experiment: Inhibition of HDAC1/HDAC6 in human Cal27CisR cells assessed as potentiation of 5 uM cisplatin-induced cytotoxicity by measuring combination index at 400 uM preincubated for 48 hrs followed by cisplatin treatment measured after 72 hrs by MTT assay; format: cell-based; outline: as §1
[19] = target: T1, Histone deacetylase 1/6 (Homo sapiens); experiment: Inhibition of HDAC1/HDAC6 in human Cal27CisR cells assessed as potentiation of 10 uM cisplatin-induced cytotoxicity by measuring combination index at 400 uM preincubated for 48 hrs followed by cisplatin treatment measured after 72 hrs by MTT assay; format: cell-based; outline: as §3
[20] = target: T1, Histone deacetylase 1/6 (Homo sapiens); experiment: Inhibition of HDAC1/HDAC6 in human Cal27CisR cells assessed as potentiation of 20 uM cisplatin-induced cytotoxicity by measuring combination index at 200 nM preincubated for 48 hrs followed by cisplatin treatment measured after 72 hrs by MTT assay

**Q.** How did the CI (CAL-27 [1]) turn out when COc1cc(NC(=O)NOCCCCCC(=O)NO)c2ncccc2c1 was run?
**A.** 0.64

**Q.** And the CI (CAL-27 [2])?
**A.** 0.75

**Q.** And the CI (CAL-27 [3])?
**A.** 0.6

**Q.** What about the CI (CAL-27 [4]) of the same compound?
**A.** 0.37

**Q.** And the CI (CAL-27 [5])?
**A.** 0.4

**Q.** And the CI (CAL-27 [6])?
**A.** 0.66

**Q.** What about the CI [7] of the same compound?
**A.** 0.59

**Q.** What about the Activity (Cal27CisR) of the same compound?
**A.** inactive

**Q.** What about the CI [8] of the same compound?
**A.** 0.43

**Q.** Which results are given for COc1cc(NC(=O)NOCCCCCC(=O)NO)c2nccc(C)c2c1?
**A.** CI (CAL-27 [9]): <0.2; CI (CAL-27 [10]): 0.91; CI (CAL-27 [11]): 0.44; CI (CAL-27 [12]): 0.39; CI (CAL-27 [13]): <0.2; CI (CAL-27 [14]): <0.2; CI (CAL-27 [15]): 0.25; CI [16]: < 0.2; CI [17]: < 0.2; CI [18]: 0.56; CI [19]: 0.26; CI [20]: 0.33

**Q.** Which CI (CAL-27 [9]) does the source give for COc1cc(NC(=O)NOCCCCCC(=O)NO)c2nc(OC)cc(C)c2c1 here?
**A.** 0.97

**Q.** And the CI (CAL-27 [10])?
**A.** 0.75

**Q.** And the CI (CAL-27 [11])?
**A.** 0.64

**Q.** And the CI (CAL-27 [12])?
**A.** 0.51

**Q.** And the CI (CAL-27 [13])?
**A.** <0.2

**Q.** And the CI (CAL-27 [14])?
**A.** <0.2

**Q.** And the CI (CAL-27 [15])?
**A.** 0.32

**Q.** What about the CI [16] of the same compound?
**A.** 0.46

**Q.** What about the CI [17] of the same compound?
**A.** 0.3

**Q.** What about the CI [18] of the same compound?
**A.** 0.19

**Q.** And the CI [19]?
**A.** 0.16

**Q.** What about the CI [20] of the same compound?
**A.** 0.19
